Tests used:
[1] = system: Hemozoin; test: Inhibition of hemoglobin degradation as percentage of organisms with dark swollen food vacuoles; 50-90%; assay type: functional; parameters: scale not given: the % may be the effect or the level left; settings: Plasmodium falciparum
[2] = system: Plasmodium falciparum; test: Inhibition of parasitaemia in [3H]hypoxanthine incorporation assay; assay type: functional, organism-based
Outline: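 Ring-stage P. falciparum Itg2 cultures (300 μL) given compound from 100× DMSO stocks for 24 h. [3H]hypoxanthine then added (0.0144 μg, 1.2 μCi per well) for a further 18 h. Cells harvested onto glass-fiber filters and counted by scintillation. Uptake compared with 1% DMSO controls; IC50 extrapolated from % control curves.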

[3] = system: Plasmodium falciparum; test: Inhibition of parasitaemia in ring-form development assay; assay type: functional, organism-based
Outline: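 Ring-stage Itg2 cultures (2 mL) incubated with compound from 100× DMSO stocks. Medium changed at 24 h with inhibitor maintained. At 48 h, new ring forms per 1000 erythrocytes counted on Giemsa-stained smears and compared with 1% DMSO controls.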

[4] = target: T1, Falcipain 2 (Plasmodium falciparum, UniProt Q9N6S8); test: Inhibition of falcipain activity; assay type: functional
T1 sequence (Q9N6S8 whole entry): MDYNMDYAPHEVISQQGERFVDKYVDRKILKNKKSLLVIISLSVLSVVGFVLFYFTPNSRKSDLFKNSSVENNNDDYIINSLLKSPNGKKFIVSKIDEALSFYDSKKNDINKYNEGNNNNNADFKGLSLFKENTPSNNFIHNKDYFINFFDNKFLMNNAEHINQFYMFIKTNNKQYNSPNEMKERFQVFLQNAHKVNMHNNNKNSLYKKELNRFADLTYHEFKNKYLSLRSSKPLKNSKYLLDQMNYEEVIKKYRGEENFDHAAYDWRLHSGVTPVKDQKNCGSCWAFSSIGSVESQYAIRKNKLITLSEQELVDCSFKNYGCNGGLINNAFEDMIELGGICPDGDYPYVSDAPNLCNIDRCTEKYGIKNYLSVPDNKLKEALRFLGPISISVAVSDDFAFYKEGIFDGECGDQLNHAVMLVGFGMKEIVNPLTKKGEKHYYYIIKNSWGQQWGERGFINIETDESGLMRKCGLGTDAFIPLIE
Outline: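 Soluble parasite extract containing falcipain (30 nM) preincubated 30 min at room temperature with compound (100× DMSO stocks) and 10 mM DTT in 0.1 M sodium acetate, pH 5.5. Z-Phe-Arg-AMC then added to 50 μM final. Fluorescence (ex 380, em 460 nm) followed continuously for 30 min. Rates compared with DMSO controls. Multiple concentrations tested in duplicate or triplicate; IC50 extrapolated from % control activity curves.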

[5] = system: Hemozoin; test: Inhibition of hemoglobin degradation as percentage of organisms with dark swollen food vacuoles; assay type: functional; parameters: scale not given: the % may be the effect or the level left; settings: Plasmodium falciparum
[6] = system: MDCK; test: Compound was tested for inhibition of MDCK cell metabolism using MTT assay method.; assay type: functional, cell-based; settings: Canis lupus familiaris
Outline: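 MDCK cells cultured overnight in phenol red-free RPMI with 1–100 μM compound (100× DMSO stocks); medium then replaced with MTT (1 mg/mL) for 2 h. Supernatant removed, ethanol added, absorbance read at 560 nm. Compared with cells given 1% DMSO overnight.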

[7] = system: Hemozoin; test: Inhibition of hemoglobin degradation as percentage of organisms with dark swollen food vacuoles; 10-50%; assay type: functional; parameters: scale not given: the % may be the effect or the level left; settings: Plasmodium falciparum
[8] = system: Hemozoin; test: Inhibition of hemoglobin degradation as percentage of organisms with dark swollen food vacuoles; 0-10%; assay type: functional; parameters: scale not given: the % may be the effect or the level left; settings: Plasmodium falciparum

| Structure (SMILES) | IC50 [2] | IC50 [3] | IC50 [4] | other results |
| --- | --- | --- | --- | --- |
| O=S1(=O)C2=C(O)CC(c3ccccc3)CC2=Nc2ccc(Cl)cc21 (stereo not drawn) | 5 µM | 5 µM | 4 µM | Activity [1]: 90% |
| COc1cccc(C2CC3=Nc4ccc(Cl)cc4SC3=C(O)C2)c1 (stereo not drawn) | – | – | 20 µM | – |
| COc1cccc(C2CC3=Nc4ccc(Cl)cc4S(=O)(=O)C3=C(O)C2)c1OC (stereo not drawn) | 2 µM | 2 µM | 4 µM | Activity [5]: > 90%; IC50 [6]: > 100 µM |
| COc1ccc(C2CC3=Nc4ccc(F)cc4S(=O)(=O)C3=C(O)C2)cc1OC (stereo not drawn) | 3 µM | 1 µM | 5 µM | Activity [7]: 50% |
| COc1ccc(C2CC3=Nc4ccc(Cl)cc4SC3=C(O)C2)cc1OC (stereo not drawn) | – | – | 30 µM | – |
| OC1=C2Sc3cc(F)ccc3N=C2CC(c2ccc(Cl)cc2)C1 (stereo not drawn) | 4 µM | 3 µM | 5 µM | Activity [1]: 90%; IC50 [6]: > 100 µM |
| OC1=C2Sc3cc(Cl)ccc3N=C2CC(c2ccccc2)C1 (stereo not drawn) | – | – | 10 µM | – |
| COc1ccc(C2CC3=Nc4ccc(Cl)cc4S(=O)(=O)C3=C(O)C2)cc1OC (stereo not drawn) | – | – | 50 µM | – |
| CC1(C)CC2=Nc3ccc(F)cc3S(=O)(=O)C2=C(O)C1 | 100 µM | 30 µM | 5 µM | Activity [5]: > 90%; IC50 [6]: > 100 µM |
| OC1=C2Sc3cc(F)ccc3N=C2CC(c2ccc(Cl)cc2Cl)C1 (stereo not drawn) | – | – | 10 µM | – |
| COc1ccc(C2CC3=Nc4ccc(Cl)cc4S(=O)(=O)C3=C(O)C2)cc1 (stereo not drawn) | – | – | 30 µM | – |
| OC1=C2Sc3cc(Cl)ccc3N=C2CC(c2ccc(Cl)cc2Cl)C1 (stereo not drawn) | – | – | 10 µM | – |
| O=S1(=O)C2=C(O)CC(c3ccc(Cl)cc3)CC2=Nc2ccc(F)cc21 (stereo not drawn) | 4 µM | 6 µM | 5 µM | Activity [7]: 50% |
| OC1=C2Sc3cc(F)ccc3N=C2CC(c2ccccc2)C1 (stereo not drawn) | – | – | 20 µM | – |
| COc1cccc(C2CC3=Nc4ccc(F)cc4SC3=C(O)C2)c1OC (stereo not drawn) | – | – | 20 µM | – |
| OC1=C2Sc3cc(Cl)ccc3N=C2CCC1 | – | – | 40 µM | – |
| CC1(C)CC2=Nc3ccc(Cl)cc3SC2=C(O)C1 | – | – | 30 µM | – |
| CC1(C)CC2=Nc3ccc(Cl)cc3S(=O)(=O)C2=C(O)C1 | 60 µM | 20 µM | 5 µM | Activity [5]: > 90%; IC50 [6]: > 100 µM |
| O=S1(=O)C2=C(O)CC(c3ccc(Cl)cc3Cl)CC2=Nc2ccc(Cl)cc21 (stereo not drawn) | – | – | 30 µM | – |
| COc1ccc(C2CC3=Nc4ccc(F)cc4SC3=C(O)C2)cc1OC (stereo not drawn) | – | – | 20 µM | – |
| COc1ccc(C2CC3=Nc4ccc(Cl)cc4SC3=C(O)C2)cc1 (stereo not drawn) | – | – | 10 µM | – |
| COc1cccc(C2CC3=Nc4ccc(F)cc4S(=O)(=O)C3=C(O)C2)c1 (stereo not drawn) | 3 µM | 3 µM | 5 µM | Activity [1]: 90%; IC50 [6]: > 100 µM |
| OC1=C2Sc3cc(Cl)ccc3N=C2CC(c2ccc(Cl)cc2)C1 (stereo not drawn) | 6 µM | 3 µM | 4 µM | IC50 [6]: 10 µM; Activity [8]: < 10% |
| COc1cccc(C2CC3=Nc4ccc(F)cc4SC3=C(O)C2)c1 (stereo not drawn) | – | – | 20 µM | – |
| COc1cccc(C2CC3=Nc4ccc(Cl)cc4SC3=C(O)C2)c1OC (stereo not drawn) | – | – | 10 µM | – |
| CC1(C)CC2=Nc3ccc(F)cc3SC2=C(O)C1 | – | – | 60 µM | – |
| O=S1(=O)C2=C(O)CC(c3ccc(Cl)cc3)CC2=Nc2ccc(Cl)cc21 (stereo not drawn) | 8 µM | 4 µM | 4 µM | Activity [7]: 50% |

Source: ChEMBL document CHEMBL1130327, “Synthesis and antimalarial effects of phenothiazine inhibitors of a Plasmodium falciparum cysteine protease” (J Med Chem, 1997)
